# From ChEMBL document CHEMBL1138325, “Design, synthesis, in vitro, and in vivo characterization of phenylpiperazines and pyridinylpiperazines as potent and selective antagonists of the melanocortin-4 receptor” (J Med Chem, 2007)
# Calls of active or inactive are those of the source. No cut-off for these calls is given here.
# Key:
# [1] = Drug level in CD1 mouse brain at 5 mg/kg, iv after 1 hr; format: ADME, organism-based; set-up: dose 5 mg/kg, route intravenous; settings: read-out: Drug uptake
# Outline: (§1)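 CD-1 mice, three animals, dosed i.v. at 5 mg/kg and by oral gavage at 10 mg/kg. Plasma CL, Vd, t1/2, Cmax, Tmax, oral AUC and F% were derived. Brain concentrations and brain/plasma ratios at 1 and 4 h were taken from the i.v. dosing.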
# [2] = Distribution coefficient, log D by shake flask method; format: physicochemical; settings: octanol/water
# Outline: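 LogD measured by the shake-flask method; described elsewhere in the paper as lipophilicity at pH 7.4.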
# [3] = Bioavailability in monkey at 10 mg/kg, po; format: ADME, organism-based, Macaca mulatta; settings: rhesus monkey, in vivo
# [4] = Volume of distribution in Sprague-Dawley rat at 5 mg/kg, iv and 10 mg/kg, po; format: ADME, organism-based; settings: in vivo
# Outline: (§2)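 Sprague–Dawley rats, three animals per route; i.v. dose 5 mg/kg and oral 10 mg/kg. Brain concentrations and brain/plasma ratios taken from the oral dosing at 1 and 4 h post-dose.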
# Melanocortin receptor 5 = Melanocortin receptor 5 (Homo sapiens, UniProt P33032); assay: Displacement of [125I]NDPMSH from human MC5R expressed in HEK293 cells; format: cell-based
# Melanocortin receptor 5, sequence (P33032 whole entry): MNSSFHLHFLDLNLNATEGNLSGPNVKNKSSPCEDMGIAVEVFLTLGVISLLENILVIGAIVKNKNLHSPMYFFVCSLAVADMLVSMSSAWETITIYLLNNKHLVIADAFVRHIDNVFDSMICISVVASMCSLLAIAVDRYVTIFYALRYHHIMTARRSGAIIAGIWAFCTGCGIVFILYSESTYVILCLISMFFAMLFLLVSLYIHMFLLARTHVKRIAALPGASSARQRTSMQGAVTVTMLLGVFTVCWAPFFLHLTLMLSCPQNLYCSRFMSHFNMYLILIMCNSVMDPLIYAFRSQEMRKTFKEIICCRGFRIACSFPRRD
# Mus musculus [5] = assay: Increase in food intake in Lewis lung carcinoma bearing C57BL/6J mouse at 9 mg/kg, ip bid after 4 days; format: functional, organism-based; set-up: dose 9 mg/kg
# Outline: (§3)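 Male C57BL/6J mice inoculated with Lewis lung carcinoma cells. From day 11 after inoculation, mice were dosed i.p. twice daily at 3 or 9 mg/kg for 4 days and compared with vehicle-treated tumor-bearing controls. Food intake and body weight were recorded; lean body mass was measured by DEXA.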
# [6] = biological target: T1, Growth hormone secretagogue receptor type 1 (Homo sapiens, UniProt Q92847); assay: Binding affinity to GHSR
# T1 sequence (Q92847 whole entry): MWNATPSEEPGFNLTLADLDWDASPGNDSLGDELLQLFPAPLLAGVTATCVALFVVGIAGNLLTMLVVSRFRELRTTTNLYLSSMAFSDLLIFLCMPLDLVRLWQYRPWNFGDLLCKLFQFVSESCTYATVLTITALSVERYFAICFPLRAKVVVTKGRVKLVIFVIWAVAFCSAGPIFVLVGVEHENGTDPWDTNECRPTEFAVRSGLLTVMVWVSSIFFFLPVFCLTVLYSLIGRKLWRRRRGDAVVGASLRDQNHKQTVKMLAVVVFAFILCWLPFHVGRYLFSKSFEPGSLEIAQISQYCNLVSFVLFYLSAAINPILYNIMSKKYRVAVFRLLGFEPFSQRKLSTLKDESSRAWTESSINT
# [7] = AUC in Sprague-Dawley rat at 10 mg/kg, po; format: ADME, organism-based; set-up: dose 10 mg/kg, route oral; settings: plasma
# [8] = Volume of distribution in monkey at 5 mg/kg, iv; format: ADME, organism-based, Macaca mulatta; set-up: dose 5 mg/kg, route intravenous; settings: rhesus monkey, in vivo
# [9] = AUC in monkey at 10 mg/kg, po; format: ADME, organism-based, Macaca mulatta; set-up: dose 10 mg/kg, route oral; settings: rhesus monkey, plasma
# Melanocortin receptor 4 [10] = biological target: Melanocortin receptor 4 (Mus musculus, UniProt P56450); assay: Binding affinity to mouse MC4R
# Melanocortin receptor 4 (Mus musculus, UniProt P56450), sequence (P56450 whole entry): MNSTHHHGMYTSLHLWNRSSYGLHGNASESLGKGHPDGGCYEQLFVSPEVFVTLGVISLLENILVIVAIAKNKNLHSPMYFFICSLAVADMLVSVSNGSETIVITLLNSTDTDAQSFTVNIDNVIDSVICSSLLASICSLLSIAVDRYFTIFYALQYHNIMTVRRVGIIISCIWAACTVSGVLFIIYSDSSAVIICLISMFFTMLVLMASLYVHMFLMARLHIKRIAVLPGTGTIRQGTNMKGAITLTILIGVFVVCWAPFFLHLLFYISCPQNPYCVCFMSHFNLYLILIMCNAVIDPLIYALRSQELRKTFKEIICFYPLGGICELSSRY
# [11] = Bioavailability in dog at 10 mg/kg, po; format: ADME, organism-based, Canis lupus familiaris; settings: in vivo
# Mus musculus [12] = assay: Increase in lean body mass in Lewis lung carcinoma bearing C57BL/6J mouse at 3 mg/kg, ip bid after 4 days; format: functional; settings: route intraperitoneal; outline: as §3
# [13] = Drug level in CD1 mouse brain at 5 mg/kg, iv after 4 hrs; format: ADME, organism-based; set-up: dose 5 mg/kg, route intravenous; settings: read-out: Drug uptake; outline: as §1
# Cytochrome P450 2C19 = Cytochrome P450 2C19 (Homo sapiens, UniProt P33261); assay: Inhibition of CYP2C19; format: ADME
# Cytochrome P450 2C19, sequence (P33261 whole entry): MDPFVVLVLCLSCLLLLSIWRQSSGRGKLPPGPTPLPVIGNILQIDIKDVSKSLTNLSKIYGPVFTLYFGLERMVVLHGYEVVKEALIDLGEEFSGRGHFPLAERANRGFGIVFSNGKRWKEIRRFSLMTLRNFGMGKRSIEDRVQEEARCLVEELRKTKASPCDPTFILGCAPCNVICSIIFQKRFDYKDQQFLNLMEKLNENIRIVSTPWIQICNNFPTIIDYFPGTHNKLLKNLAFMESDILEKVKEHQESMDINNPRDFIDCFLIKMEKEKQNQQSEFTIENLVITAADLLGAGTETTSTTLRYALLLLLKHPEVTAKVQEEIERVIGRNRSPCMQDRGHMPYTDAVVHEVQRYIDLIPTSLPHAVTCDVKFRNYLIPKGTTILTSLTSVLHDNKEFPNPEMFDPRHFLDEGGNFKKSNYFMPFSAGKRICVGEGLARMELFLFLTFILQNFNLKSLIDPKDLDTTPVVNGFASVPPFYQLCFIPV
# [14] = Tmax in Sprague-Dawley rat at 5 mg/kg, iv and 10 mg/kg, po; format: ADME, organism-based; settings: in vivo; outline: as §2
# [15] = Tmax in CD1 mouse at 10 mg/kg, ip; format: ADME, organism-based; set-up: dose 10 mg/kg, route intraperitoneal; settings: in vivo
# [16] = Drug level in Sprague-Dawley rat brain at 10 mg/kg, po after 4 hrs; format: ADME, organism-based; set-up: dose 10 mg/kg, route oral; settings: read-out: Drug uptake
# Mus musculus [17] = assay: Increase in body weight in Lewis lung carcinoma bearing C57BL/6J mouse at 9 mg/kg, ip bid after 4 days; format: functional, organism-based; set-up: dose 9 mg/kg; outline: as §3
# Mus musculus [18] = assay: Increase in body weight in Lewis lung carcinoma bearing C57BL/6J mouse at 3 mg/kg, ip bid after 4 days; format: functional, organism-based; set-up: dose 3 mg/kg; outline: as §3
# [19] = biological target: Melanocyte-stimulating hormone receptor (Homo sapiens, UniProt Q01726); assay: Displacement of [125I]NDPMSH from human MC1R expressed in HEK293 cells at 10 uM; format: cell-based
# Melanocyte-stimulating hormone receptor, sequence (Q01726 whole entry, looked up): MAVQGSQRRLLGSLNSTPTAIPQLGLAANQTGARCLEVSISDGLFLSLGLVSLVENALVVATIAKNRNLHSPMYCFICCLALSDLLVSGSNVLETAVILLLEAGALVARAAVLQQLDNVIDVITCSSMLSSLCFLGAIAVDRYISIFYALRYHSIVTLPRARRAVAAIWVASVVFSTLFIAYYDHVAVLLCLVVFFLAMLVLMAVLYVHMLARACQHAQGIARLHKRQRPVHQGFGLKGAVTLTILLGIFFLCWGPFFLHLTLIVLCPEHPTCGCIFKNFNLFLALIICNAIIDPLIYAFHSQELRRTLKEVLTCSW
# [20] = Ratio of drug level in brain to plasma in CD1 mouse at 5 mg/kg, iv after 1 hr; format: ADME, organism-based; set-up: dose 5 mg/kg, route intravenous; settings: brain and plasma, read-out: BPR
# Cytochrome P450 3A4 = Cytochrome P450 3A4 (Homo sapiens, UniProt P08684); assay: Inhibition of CYP3A4; format: ADME
# Cytochrome P450 3A4, sequence (P08684 whole entry): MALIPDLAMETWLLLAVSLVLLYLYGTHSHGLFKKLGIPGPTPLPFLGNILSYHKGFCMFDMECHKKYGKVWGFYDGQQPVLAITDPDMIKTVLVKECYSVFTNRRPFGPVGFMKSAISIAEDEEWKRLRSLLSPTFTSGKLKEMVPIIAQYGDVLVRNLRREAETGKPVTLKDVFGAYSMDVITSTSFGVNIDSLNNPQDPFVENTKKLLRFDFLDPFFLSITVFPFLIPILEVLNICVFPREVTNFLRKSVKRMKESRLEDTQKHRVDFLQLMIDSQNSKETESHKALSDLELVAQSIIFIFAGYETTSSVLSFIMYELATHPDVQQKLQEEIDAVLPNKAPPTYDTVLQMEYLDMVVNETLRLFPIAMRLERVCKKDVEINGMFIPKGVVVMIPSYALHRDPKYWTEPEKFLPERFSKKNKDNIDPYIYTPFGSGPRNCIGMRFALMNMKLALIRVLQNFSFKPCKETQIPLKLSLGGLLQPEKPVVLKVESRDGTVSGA
# [21] = Tmax in dog at 10 mg/kg, po; format: ADME, organism-based, Canis lupus familiaris; set-up: dose 10 mg/kg, route oral; settings: in vivo
# [22] = Ratio of drug level in brain to plasma in Sprague-Dawley rat at 10 mg/kg, po after 1 hr; format: ADME, organism-based; set-up: dose 10 mg/kg, route oral; settings: brain and plasma, read-out: BPR; outline: as §2
# [23] = AUC in monkey at 5 mg/kg, iv; format: ADME, organism-based, Macaca mulatta; set-up: dose 5 mg/kg, route intravenous; settings: rhesus monkey, plasma
# [24] = Ratio of drug level in brain to plasma in Sprague-Dawley rat at 10 mg/kg, po after 4 hrs; format: ADME, organism-based; set-up: dose 10 mg/kg, route oral; settings: brain and plasma, read-out: BPR; outline: as §2
# [25] = Clearance in dog at 5 mg/kg, iv; format: ADME, organism-based, Canis lupus familiaris; set-up: dose 5 mg/kg, route intravenous; settings: in vivo
# [26] = biological target: T1, Growth hormone secretagogue receptor type 1; assay: Agonist activity at GHSR; format: functional
# Melanocortin receptor 4 [27] = biological target: T2, Melanocortin receptor 4 (Homo sapiens, UniProt P32245); assay: Antagonist activity at human MC4R expressed in HEK293 cells assessed as inhibition of alpha-MSH-stimulated cAMP production; format: functional, cell-based
# T2 sequence (P32245 whole entry): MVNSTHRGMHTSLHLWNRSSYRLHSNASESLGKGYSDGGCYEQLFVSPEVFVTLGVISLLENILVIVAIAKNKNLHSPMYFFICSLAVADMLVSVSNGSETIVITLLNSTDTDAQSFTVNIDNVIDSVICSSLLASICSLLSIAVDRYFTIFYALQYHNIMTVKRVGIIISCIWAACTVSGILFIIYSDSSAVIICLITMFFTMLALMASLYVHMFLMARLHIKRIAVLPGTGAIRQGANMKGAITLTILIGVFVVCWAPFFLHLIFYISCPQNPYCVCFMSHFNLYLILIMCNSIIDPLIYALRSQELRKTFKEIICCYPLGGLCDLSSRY
# Cytochrome P450 1A2 = biological target: T3, Cytochrome P450 1A2 (Homo sapiens, UniProt P05177); assay: Inhibition of CYP1A2; format: ADME
# T3 sequence (P05177 whole entry): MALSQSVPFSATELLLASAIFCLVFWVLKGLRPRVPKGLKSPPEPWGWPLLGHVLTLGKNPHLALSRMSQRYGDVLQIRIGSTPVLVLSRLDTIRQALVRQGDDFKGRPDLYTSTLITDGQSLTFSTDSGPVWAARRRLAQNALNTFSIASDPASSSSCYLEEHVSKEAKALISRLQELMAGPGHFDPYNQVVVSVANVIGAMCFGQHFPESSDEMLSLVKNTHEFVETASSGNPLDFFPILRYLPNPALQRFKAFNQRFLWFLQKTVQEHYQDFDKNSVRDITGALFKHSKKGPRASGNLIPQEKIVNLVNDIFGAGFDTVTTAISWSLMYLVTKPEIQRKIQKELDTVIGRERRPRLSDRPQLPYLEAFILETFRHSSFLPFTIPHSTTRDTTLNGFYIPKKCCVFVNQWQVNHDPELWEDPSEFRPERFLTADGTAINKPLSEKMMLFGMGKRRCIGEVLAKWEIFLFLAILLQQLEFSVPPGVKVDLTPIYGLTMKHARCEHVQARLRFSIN
# [28] = AUC in CD1 mouse at 10 mg/kg, po; format: ADME, organism-based; set-up: dose 10 mg/kg, route oral; settings: plasma; outline: as §1
# Melanocortin receptor 4 [29] = biological target: T2, Melanocortin receptor 4; assay: Displacement of [125I]NDPMSH from human MC4R expressed in HEK293 cells; format: cell-based
# [30] = Clearance in monkey at 5 mg/kg, iv; format: ADME, organism-based, Macaca mulatta; set-up: dose 5 mg/kg, route intravenous; settings: rhesus monkey, in vivo
# [31] = Half life in dog at 5 mg/kg, iv; format: ADME, organism-based, Canis lupus familiaris; set-up: dose 5 mg/kg, route intravenous; settings: in vivo
# [32] = Cmax in monkey at 10 mg/kg, po; format: ADME, organism-based, Macaca mulatta; set-up: dose 10 mg/kg, route oral; settings: rhesus monkey, in vivo
# Cytochrome P450 2D6 = Cytochrome P450 2D6 (Homo sapiens, UniProt P10635); assay: Inhibition of CYP2D6; format: ADME
# Cytochrome P450 2D6, sequence (P10635 whole entry): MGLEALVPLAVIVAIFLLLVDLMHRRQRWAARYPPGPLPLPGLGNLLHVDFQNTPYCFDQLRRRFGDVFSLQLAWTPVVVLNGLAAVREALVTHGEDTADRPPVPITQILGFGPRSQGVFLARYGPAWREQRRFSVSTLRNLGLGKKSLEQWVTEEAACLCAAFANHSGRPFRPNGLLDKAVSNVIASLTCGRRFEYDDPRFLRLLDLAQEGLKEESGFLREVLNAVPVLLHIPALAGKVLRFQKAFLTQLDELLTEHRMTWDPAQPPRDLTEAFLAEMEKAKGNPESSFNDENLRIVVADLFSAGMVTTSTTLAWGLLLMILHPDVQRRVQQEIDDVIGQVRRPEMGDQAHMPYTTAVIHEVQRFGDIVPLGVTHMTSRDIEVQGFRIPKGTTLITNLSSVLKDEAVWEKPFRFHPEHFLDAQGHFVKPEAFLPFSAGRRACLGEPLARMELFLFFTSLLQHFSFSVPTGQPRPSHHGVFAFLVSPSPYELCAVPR
# [33] = Drug level in Sprague-Dawley rat brain at 10 mg/kg, po after 1 hr; format: ADME, organism-based; set-up: dose 10 mg/kg, route oral; settings: read-out: Drug uptake
# [34] = Cmax in CD1 mouse at 10 mg/kg, ip; format: ADME, organism-based; set-up: dose 10 mg/kg, route intraperitoneal; settings: in vivo
# Outline: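 CD-1 mice, single intraperitoneal dose of 10 mg/kg, n = 3. Plasma concentration followed over time, giving Cmax, Tmax and AUC.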
# Mus musculus [35] = assay: Increase in lean body mass in Lewis lung carcinoma bearing C57BL/6J mouse at 9 mg/kg, ip bid after 4 days; format: functional; settings: route intraperitoneal; outline: as §3
# [36] = Cmax in CD1 mouse at 10 mg/kg, po after 6 hrs; format: ADME, organism-based; set-up: dose 10 mg/kg, route oral; settings: in vivo; outline: as §1
# [37] = Cmax in Sprague-Dawley rat at 10 mg/kg, po; format: ADME, organism-based; set-up: dose 10 mg/kg, route oral; settings: in vivo
# [38] = Bioavailability in CD1 mouse at 10 mg/kg, po; format: ADME, organism-based; settings: in vivo; outline: as §1
smiles,measurement,setting,value
CC(C)C[C@H](NC(=O)CCN(C)C)c1cc(Cl)ccc1N1CCN(C(=O)[C@H](C)Cc2ccc(Cl)cc2)CC1,concentration at 1 h,[1],800 ng/g
same,logD,[2],3.9
same,bioavailability,[3],13.1%
same,Vd,[4],2.5 L/kg
same,Ki,Melanocortin receptor 5,0.6 µM
same,Activity,Mus musculus [5],Active
same,Ki,[6],0.46 µM
same,AUC,[7],1870 ng·h/mL
same,Vd,[8],8.5 L/kg
same,AUC,[9],1070 ng·h/mL
same,Ki,Melanocortin receptor 4 [10],0.018 µM
same,bioavailability,[11],29.4%
same,Activity,Mus musculus [12],7%
same,concentration at 4 h,[13],177 ng/g
same,IC50,Cytochrome P450 2C19,> 10 µM
same,Tmax,[14],6 h
same,Tmax,[15],0.3 h
same,concentration at 4 h,[16],27 ng/g
same,Activity,Mus musculus [17],Active
same,Activity,Mus musculus [18],Active
same,Activity,[19],20%
same,Kp at 1 h,[20],2.4
same,IC50,Cytochrome P450 3A4,> 10 µM
same,Tmax,[21],1 h
same,Kp at 1 h,[22],0.1
same,AUC,[23],3700 ng·h/mL
same,Kp at 4 h,[24],0.3
same,clearance,[25],29.4 mL/min/kg
same,EC50,[26],0.72 µM
same,Intrinsic activity,[26],47%
same,IC50,Melanocortin receptor 4 [27],0.93 µM
same,IC50,Cytochrome P450 1A2,> 10 µM
same,AUC,[28],1160 ng·h/mL
same,Ki,Melanocortin receptor 4 [29],0.0034 µM
same,clearance,[30],24.3 mL/min/kg
same,half-life,[31],4.7 h
same,Cmax,[32],108 ng/mL
same,IC50,Cytochrome P450 2D6,> 10 µM
same,concentration at 1 h,[33],3 ng/g
same,Cmax,[34],1520 ng/mL
same,Activity,Mus musculus [35],15%
same,Cmax,[36],132 ng/mL
same,Cmax,[37],163 ng/mL
same,bioavailability,[38],23%
